Laboratory results taken from ChEMBL document CHEMBL1148639, “A novel series of potent and selective PDE5 inhibitors with potential for high and dose-independent oral bioavailability” (J Med Chem, 2006).
Values after ≈ are worked out from the molar mass of the structure shown.

What was measured:
[1] = Selectivity for human PDE5 over canine retinal PDE6
Procedure, shortened: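 Ratio of IC50s for PDE5 from human corpus cavernosum and cone PDE6 from canine retina. PDE6 came from the 100 000g supernatant of retina homogenate, purified by anion exchange with a NaCl gradient. Activity was read by scintillation proximity assay with cGMP (3:1 unlabeled:3H) at about 1/3 Km, so IC50 = Ki. Buffer was 20 mM Tris-HCl pH 7.4, 5 mM MgCl2 and 1 mg/mL BSA. Incubation ran 30-60 min at 30 °C, keeping turnover below 30%. PDE5 curves spanned 1 nM-10 µM.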

[2] = biological target: T1, cGMP-specific 3',5'-cyclic phosphodiesterase (Homo sapiens, UniProt O76074)
[3] = Oral bioavailability in dog at 0.5 mg/kg; type: ADME, organism-based, Canis lupus familiaris; settings: in vivo
[4] = Solubility at pH 7.4; type: physicochemical; settings: buffer
Procedure, shortened: (§1)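 Solid was removed by filtration (with filter-binding check) or double centrifugation. The pH of the soluble fraction was measured, and the solution was diluted in mobile phase and quantified by HPLC or MS. Bulk form was checked by microscopy.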

[5] = biological target: T1, cGMP-specific 3',5'-cyclic phosphodiesterase; remark: listed apart in the source
physchem = settings: octanol/water, pH 7.4
[6] = Stability in dog liver microsome; type: ADME, Canis lupus familiaris; settings: liver microsomes, read-out: Stability
[7] = Half life in dog at 0.5 mg/kg; type: ADME, organism-based, Canis lupus familiaris; design: dose 0.5 mg/kg; settings: in vivo
Procedure, shortened: (§2)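 Compound was given intravenously to dogs. Pharmacokinetic parameters, including plasma protein binding, are means of n = 2 animals.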

[8] = Volume of distribution in dog at 0.5 mg/kg; type: ADME, organism-based, Canis lupus familiaris; design: dose 0.5 mg/kg; settings: in vivo, read-out: Vdss; procedure, shortened: as §2
[9] = Plasma protein binding in dog at 0.5 mg/kg; type: ADME, organism-based, Canis lupus familiaris; design: dose 0.5 mg/kg; settings: read-out: PPB (converted); procedure, shortened: as §2
[10] = Ratio of secretory flux to absorptive flux in human Caco-2 cell; type: ADME, cell-based
Procedure, shortened: (§3)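 Human Caco-2 monolayers were used. Papp = amount transported/(time × surface area × initial concentration). Compounds were tested at 25 µM unless stated otherwise. Efflux ratio = secretory flux ÷ absorptive flux.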

[11] = Tmax in dog at 0.5 mg/kg; type: ADME, organism-based, Canis lupus familiaris; design: dose 0.5 mg/kg; settings: in vivo
[12] = Clearance in dog at 0.5 mg/kg; type: ADME, organism-based, Canis lupus familiaris; design: dose 0.5 mg/kg; settings: in vivo; procedure, shortened: as §2
[13] = Apparent permeability in human Caco-2 cell at 25 uM; type: ADME, cell-based; procedure, shortened: as §3
[14] = Distribution coefficient, logD of the compound; type: physicochemical; settings: octanol/water
[15] = Solubility at pH 7.3; type: physicochemical; settings: buffer; procedure, shortened: as §1
[16] = Oral bioavailability in human; type: ADME, organism-based; settings: in vivo
[17] = Solubility at pH 6.95; type: physicochemical; settings: buffer; procedure, shortened: as §1
[18] = Solubility at pH 7.6; type: physicochemical; settings: buffer; procedure, shortened: as §1

Question: With `CCc1c2nc(-c3cc(C(C)=O)cnc3OCCOC)nc(O)c2nn1CCN1CCOCC1` as the compound, how does the Selectivity ratio [1] read?
Answer: 58

Question: What about the IC50 [2] of the same compound?
Answer: 53 nM

Question: For `CCCCOc1ncc(C(C)=O)cc1-c1nc2c(CC)n(C3CCN(C)CC3)nc2c(=O)[nH]1`, which IC50 [2] is on record?
Answer: 9.1 nM

Question: Which results are given for `CCCCOc1ncc(C(C)=O)cc1-c1nc2c(CC)n(C3CN(CC)C3)nc2c(=O)[nH]1`?
Answer: bioavailability [3]: 76%; solubility [4]: 390 µg/mL (≈ 889 µM); IC50 [5]: 5.5 nM; logD (physchem): 2.8; half-life [6]: 1.58 h; half-life [7]: 9 h; Vd [8]: 13.4 L/kg; fraction unbound [9]: 0.38; efflux ratio [10]: 0.9; IC50 [2]: 5.5 nM; Tmax [11]: 1.4 h; clearance [12]: 17.5 mL/min/kg; Papp at 25 µM [13]: 30 ×10⁻⁶ cm/s

Question: For `CCCOc1ncc(C(C)=O)cc1-c1nc(O)c2nn(C3CCN(C)CC3)c(CC)c2n1`, which Selectivity ratio [1] is on record?
Answer: 37

Question: What does the source list for `CCCOc1ncc(C(C)=O)cc1-c1nc(O)c2nn(C3CN(C)C3)c(CCC)c2n1`?
Answer: Selectivity ratio [1]: 30; logD [14]: 1.5; IC50 [2]: 14.7 nM

Question: For `CCCCOc1ncc(C(C)=O)cc1-c1nc(O)c2nn(C3CN(CC)C3)c(CC)c2n1`, which Selectivity ratio [1] is on record?
Answer: 153

Question: With `CCCc1nn(C)c2c(=O)[nH]c(-c3cc(C(=O)CN4CCOCC4)ccc3OCC)nc12` as the compound, how does the efflux ratio [10] read?
Answer: 0.8

Question: What about the IC50 [2] of the same compound?
Answer: 1.7 nM

Question: What about the Papp at 25 µM [13] of the same compound?
Answer: 33 ×10⁻⁶ cm/s

Question: For `CCCCOc1ncc(C(C)=O)cc1-c1nc(O)c2nn(C3CNC3)c(CC)c2n1`, which Selectivity ratio [1] is on record?
Answer: 29

Question: Which IC50 [2] does the source give for `CCCCOc1ncc(C(C)=O)cc1-c1nc2c(CC)n(C3CCNCC3)nc2c(=O)[nH]1` here?
Answer: 18 nM

Question: With `CCCOc1ncc(C(C)=O)cc1-c1nc(O)c2nn(C3CN(CC)C3)c(CC)c2n1` as the compound, how does the Selectivity ratio [1] read?
Answer: 61

Question: For `CCCCOc1ncc(C(C)=O)cc1-c1nc2c(CC)n(C3CNC3)nc2c(=O)[nH]1`, which IC50 [2] is on record?
Answer: 21 nM

Question: For `CCCOc1ncc(C(C)=O)cc1-c1nc(O)c2nn(C3CCNCC3)c(CC)c2n1`, which Selectivity ratio [1] is on record?
Answer: 53

Question: Which Selectivity ratio [1] does the source give for `CCCOc1ncc(C(C)=O)cc1-c1nc(O)c2nn(C3CCN(CC)CC3)c(CC)c2n1` here?
Answer: 18

Question: With `CCc1c2nc(-c3cc(C(C)=O)cnc3OCC(C)C)nc(O)c2nn1C1CN(C)C1` as the compound, how does the Selectivity ratio [1] read?
Answer: 84

Question: For `CCCCOc1ncc(C(C)=O)cc1-c1nc(O)c2nn(C3CCN(C)CC3)c(CC)c2n1`, which Selectivity ratio [1] is on record?
Answer: 77

Question: Which Selectivity ratio [1] does the source give for `CCCOc1ncc(C(C)=O)cc1-c1nc(O)c2nn(Cc3nccn3C)c(CC)c2n1` here?
Answer: 58

Question: What about the IC50 [2] of the same compound?
Answer: 2.7 nM

Question: Which results are given for `CCCOc1ncc(C(C)=O)cc1-c1nc(=O)c2nn(C3CNC3)c(CCC)c2[nH]1`?
Answer: Selectivity ratio [1]: 26; logD [14]: 0.6; IC50 [2]: 18.2 nM

Question: With `CCc1c2nc(-c3cc(C(C)=O)cnc3OCC(C)C)[nH]c(=O)c2nn1C1CN(C)C1` as the compound, how does the IC50 [2] read?
Answer: 8.2 nM

Question: For `CCCCOc1ncc(C(C)=O)cc1-c1nc(O)c2nn(C3CCN(CC)CC3)c(CC)c2n1`, which Selectivity ratio [1] is on record?
Answer: 350

Question: For `CCCCOc1ncc(C(C)=O)cc1-c1nc2c(CC)n(C3CN(C)C3)nc2c(=O)[nH]1`, which IC50 [2] is on record?
Answer: 6.4 nM

Question: For `CCCCOc1ncc(C(C)=O)cc1-c1nc2c(CC)n(CCN3CCOCC3)nc2c(=O)[nH]1`, which solubility [15] is on record?
Answer: < 10 µg/mL

Question: What about the half-life [6] of the same compound?
Answer: > 2 h

Question: And the IC50 [2]?
Answer: 2.6 nM

Question: What about the Papp at 25 µM [13] of the same compound?
Answer: 37 ×10⁻⁶ cm/s

Question: What does the source list for `CCc1c2nc(-c3cc(S(=O)(=O)N4CCN(CC)CC4)cnc3OCCOC)[nH]c(=O)c2nn1Cc1ccccn1`?
Answer: bioavailability [16]: 45%; IC50 [2]: 1.3 nM

Question: With `CCCOc1ncc(C(C)=O)cc1-c1nc(O)c2nn(C3CN(C(C)C)C3)c(CC)c2n1` as the compound, how does the Selectivity ratio [1] read?
Answer: 60

Question: For `CCCOc1ncc(C(C)=O)cc1-c1nc(=O)c2nn(C3CNC3)c(CC)c2[nH]1`, which Selectivity ratio [1] is on record?
Answer: 55

Question: For `CCCc1nn(C)c2c(=O)[nH]c(-c3cc(C(C)=O)ccc3OCC)nc12`, which efflux ratio [10] is on record?
Answer: 0.7

Question: What about the IC50 [2] of the same compound?
Answer: 17 nM

Question: And the Papp at 25 µM [13]?
Answer: 43 ×10⁻⁶ cm/s

Question: Which IC50 [2] does the source give for `CCCOc1ncc(C(C)=O)cc1-c1nc2c(CC)n(C3CCN(CC)CC3)nc2c(=O)[nH]1` here?
Answer: 13 nM

Question: With `CCCCOc1ncc(C(C)=O)cc1-c1nc(O)c2nn(C3CCNCC3)c(CC)c2n1` as the compound, how does the Selectivity ratio [1] read?
Answer: 57

Question: Which IC50 [2] does the source give for `CCCOc1ncc(C(C)=O)cc1-c1nc2c(CC)n(C3CCN(C)CC3)nc2c(=O)[nH]1` here?
Answer: 12 nM

Question: What does the source list for `CCCCOc1ncc(C(C)=O)cc1-c1nc(O)c2nn(Cc3nccn3C)c(CC)c2n1`?
Answer: logD (physchem): 2.6; half-life [6]: > 2 h; solubility [17]: 6 µg/mL (≈ 13.3 µM); Selectivity ratio [1]: 142; efflux ratio [10]: 1.6; IC50 [2]: 0.9 nM; Papp at 25 µM [13]: 5 ×10⁻⁶ cm/s

Question: For `CCCOc1ncc(C(C)=O)cc1-c1nc2c(CC)n(C3CCNCC3)nc2c(=O)[nH]1`, which IC50 [2] is on record?
Answer: 7 nM

Question: For `CCCCOc1ncc(C(C)=O)cc1-c1nc(O)c2nn(C3CN(C)C3)c(CC)c2n1`, which Selectivity ratio [1] is on record?
Answer: 43

Question: Which results are given for `CCCOc1ncc(C(C)=O)cc1-c1nc2c(CC)n(C3CNC3)nc2c(=O)[nH]1`?
Answer: logD [14]: 0.3; IC50 [2]: 34 nM

Question: Which results are given for `CCCOc1ncc(C(C)=O)cc1-c1nc2c(CC)n(C3CN(C)C3)nc2c(=O)[nH]1`?
Answer: logD [14]: 1.2; IC50 [2]: 9.5 nM

Question: Which IC50 [2] does the source give for `CCCOc1ncc(C(C)=O)cc1-c1nc2c(CC)n(C3CN(CC)C3)nc2c(=O)[nH]1` here?
Answer: 7.1 nM

Question: With `CCCCOc1ncc(C(C)=O)cc1-c1nc2c(CC)n(C3CCN(CC)CC3)nc2c(=O)[nH]1` as the compound, how does the solubility [18] read?
Answer: 1100 µg/mL (≈ 2360 µM)

Question: What about the logD (physchem) of the same compound?
Answer: 1.8

Question: And the half-life [6]?
Answer: > 2 h

Question: What about the half-life [7] of the same compound?
Answer: 6.7 h

Question: And the Vd [8]?
Answer: 22 L/kg

Question: What about the fraction unbound [9] of the same compound?
Answer: 0.4

Question: And the efflux ratio [10]?
Answer: 1

Question: And the IC50 [2]?
Answer: 3.6 nM

Question: And the clearance [12]?
Answer: 38 mL/min/kg

Question: And the Papp at 25 µM [13]?
Answer: 53 ×10⁻⁶ cm/s

Question: With `CCCOc1ncc(C(C)=O)cc1-c1nc(O)c2nn(C3CN(C)C3)c(CC)c2n1` as the compound, how does the Selectivity ratio [1] read?
Answer: 69

Question: For `CCCOc1ncc(C(C)=O)cc1-c1nc2c(CC)n(C3CN(C(C)C)C3)nc2c(=O)[nH]1`, which bioavailability [3] is on record?
Answer: 91%

Question: What about the solubility [15] of the same compound?
Answer: 170 µg/mL (≈ 388 µM)

Question: What about the logD (physchem) of the same compound?
Answer: 2.5

Question: What about the half-life [6] of the same compound?
Answer: > 2 h

Question: And the half-life [7]?
Answer: 7.2 h

Question: And the Vd [8]?
Answer: 7.8 L/kg

Question: And the fraction unbound [9]?
Answer: 0.34

Question: And the efflux ratio [10]?
Answer: 0.5

Question: And the IC50 [2]?
Answer: 5.2 nM

Question: What about the Tmax [11] of the same compound?
Answer: 1.9 h

Question: And the clearance [12]?
Answer: 13 mL/min/kg

Question: And the Papp at 25 µM [13]?
Answer: 28 ×10⁻⁶ cm/s
